Shown are actives, neighbours in structure and some others; about 2.9% of the full set was active somewhere.
CAL PDZ FP-1 = inhibitors of human CAL PDZ peptide binding | Q9HD26 | purified CAL PDZ, TMR-peptide fluorescence polarization, 1 h | inhibition, % at 20 µM | 0.02% of 330,000 active;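 active means highest replicate inhibition of at least 40%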;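 further: plate controls were DMSO neutral control wells for no effect and unlabeled competitor peptide control wells for full effect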
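Material: tagged CAL PDZ domain; buffer or medium: 25 mM sodium phosphate pH 7.4, 150 mM NaCl, TCEP, IgG, Thesit; compound dosing: single point, 20 µM; schedule: 1 h incubation at room temperature before polarization reading; measured by: FP readout, S and P plane fluorescence; read-out basis: percent inhibition from loss of millipolarization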
S100A4 MyoIIA = blocks human S100A4 binding to myosin IIA peptide. S100A4/TAMRA-MyoIIA peptide fluorescence polarization. inhibition, % at 10.7 µM. 0.14% of 360,000 active. AID 652163;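 active means mean inhibition of at least 70% across replicates, with every replicate also reaching that level; inconclusive means mean inhibition reaches 70% but some replicates fall short; inactive means mean inhibition below 70%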
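Material: S100A4 monomer (human). Medium: Calcium-containing HEPES buffer, pH 7.2. Probe or stimulus: labelled myosin peptide probe, 5 nM. Compound dosing: one concentration per compound. Timing: polarization read 5 min after assay mix addition, stable 5–60 min. Benchmarks: DMSO as neutral control, TFP as positive control.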
ERAP1 inh = inhibitors of human ERAP1 aminopeptidase | Q9NZ08 | recombinant ERAP1, Leu-AMC fluorescence, 60 min | inhibition, % at 10.7 µM | 0.15% of 340,000 active;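 active means mean replicate inhibition of at least 30%, or all replicates individually reaching that 30% level; inactive means mean below 30% and not every replicate reaching it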;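 further: 0% = neutral control wells and 100% = L-leucinethiol positive control wells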
Target sequence (Q9NZ08 whole entry, looked up): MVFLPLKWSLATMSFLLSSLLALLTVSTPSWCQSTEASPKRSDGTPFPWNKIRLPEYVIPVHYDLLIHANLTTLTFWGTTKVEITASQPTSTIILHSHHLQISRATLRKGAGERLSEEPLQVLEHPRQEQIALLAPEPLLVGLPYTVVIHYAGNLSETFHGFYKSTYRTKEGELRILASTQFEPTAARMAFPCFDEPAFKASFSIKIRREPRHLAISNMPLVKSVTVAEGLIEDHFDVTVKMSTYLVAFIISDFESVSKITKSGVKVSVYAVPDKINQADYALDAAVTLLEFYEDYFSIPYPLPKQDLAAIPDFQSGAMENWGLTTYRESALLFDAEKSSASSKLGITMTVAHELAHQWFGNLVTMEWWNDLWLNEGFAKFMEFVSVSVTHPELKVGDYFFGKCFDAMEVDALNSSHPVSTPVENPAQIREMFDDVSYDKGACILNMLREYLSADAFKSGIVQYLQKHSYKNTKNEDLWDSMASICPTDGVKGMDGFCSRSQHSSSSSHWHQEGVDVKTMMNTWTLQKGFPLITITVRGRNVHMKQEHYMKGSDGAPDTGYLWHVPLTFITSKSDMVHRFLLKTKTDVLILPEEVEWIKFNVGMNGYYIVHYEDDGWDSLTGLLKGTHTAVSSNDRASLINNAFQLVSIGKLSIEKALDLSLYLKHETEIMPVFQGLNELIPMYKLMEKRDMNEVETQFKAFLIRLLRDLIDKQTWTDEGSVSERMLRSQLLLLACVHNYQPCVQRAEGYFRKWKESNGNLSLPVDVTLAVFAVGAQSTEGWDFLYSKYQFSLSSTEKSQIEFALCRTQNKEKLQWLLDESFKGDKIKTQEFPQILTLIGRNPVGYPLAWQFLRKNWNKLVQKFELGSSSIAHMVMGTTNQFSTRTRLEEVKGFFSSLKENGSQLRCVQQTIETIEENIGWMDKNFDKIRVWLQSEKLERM
SIRT5 block = blocks human SIRT5 desuccinylation of peptide; 1.1% of 330,000 active; Q9NXA8; inhibition, % at 15 µM; Purified SirT5, succinyl-peptide AMC, trypsin-coupled fluorescence; in the data active means inhibition above about 15%; inconclusive means no clear call, values can overlap the other calls
DENV2 CPE = inhibitors of DENV2 cytopathic effect; DENV2-infected cells, cytopathic effect rescue, plate reader; CPE inhibition, % at 9.99 µM; 1.7% of 350,000 active; in the data active means CPE inhibition above about 20%, passing the limit was not always enough; inconclusive means no clear call, values can overlap the other calls; tested in BHK-21 cells;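 further: 0% = median of neutral control wells and 100% = median of positive control wells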
CAL PDZ FP-2 = inhibitors of human CAL PDZ peptide binding; Q9HD26; purified CAL PDZ, TMR-peptide fluorescence polarization, 1 h; inhibition, % at 24.9 µM; 0.92% of 300,000 active;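 active means mean inhibition of at least 30% with at least half of replicates also reaching 30%; inconclusive means no clear call, values can overlap the other calls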;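 further: 0% = DMSO neutral control and 100% = excess unlabeled competitor peptide PRC23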
An asterisk follows results filed as active; u = inconclusive; x = not tested or not shown.

SMILES	CAL PDZ FP-1	S100A4 MyoIIA	ERAP1 inh	SIRT5 block	DENV2 CPE	CAL PDZ FP-2
CCC(=O)N1C[C@@H]2[C@H](c3ccccc31)[C@H](CO)N2Cc1ccccc1OC	x	2.4	0.9	0.3	35.1*	x
COc1ccc2c3c(n(C)c2c1)[C@@H](CO)N(S(C)(=O)=O)CC31CN(C(=O)c2ccccn2)C1	x	13.8	-0.6	2.8	34.1*	x
COc1ccc(-c2csc3nc(C(C)C)oc(=O)c23)cc1OC	-0.5	-3.5	-2.7	23.6*	2.2	3.1
CN1CCN(CCOCCOc2ccc(Br)cc2Cl)CC1	0.5	-1.6	1.5	-3.0	u	-7.9
CS(=O)(=O)N1[C@H](C(=O)NC2CCC2)[C@@H](CO)[C@@H]2Cn3c(ccc(-c4cccc(F)c4)c3=O)[C@@H]21	x	6.3	-1.4	-18.9	-5.0	x
COc1cc(NC(=S)Nc2ccccn2)cc(OC)c1	-1.2	x	x	x	x	43.5*
CCCCNC(=O)c1onc(CS(=O)(=O)c2ccccn2)c1C(=O)NCCCC	-0.6	1.9	-2.7	x	40.0*	-2.7
C[C@@H]1CN([C@@H](C)CO)S(=O)(=O)c2ccc(/C=C/c3ccccc3)cc2O[C@@H]1CN(C)Cc1ccccc1	x	-53.1	0.5	18.6*	-6.4	x
C/C=C/c1ccc([C@H]2[C@@H](CO)N(CC3CC3)C23CN(S(C)(=O)=O)C3)cc1	x	-0.2	1.0	-6.1	51.2*	x
C[C@H](CO)N1C[C@H](C)[C@@H](CN(C)C(=O)C2CCCCC2)OCCCC[C@H](C)Oc2ccc(NC(=O)Nc3ccc4c(c3)OCO4)cc2C1=O	x	-8.2	-0.9	16.3*	-7.9	x
Cc1ccc(CSc2nc(N)cc(N)n2)cc1	x	-3.1	3.6	-3.2	14.1	-5.5
C=CCc1ccc(OCCCCN2CC(C)OC(C)C2)c(OC)c1 (centres undefined)	-0.6	x	x	x	x	58.4*
Cc1nn(C)cc1NC(=O)C[C@@H]1CC[C@@H]2[C@H](COc3ccc(NC(=O)C4CCC4)cc3C(=O)N2C)O1	x	0.1	0.8	4.9	3.3	x
COc1ccccc1CNC(=O)C[C@@H]1CC[C@@H]2[C@H](COC[C@@H](O)CN2Cc2ccccc2)O1	x	-3.5	-0.7	-0.3	3.0	x
CC(=O)Nc1ccc(NC(=O)Cn2nc([N+](=O)[O-])c(Br)c2C)cc1	-2.9	17.5	-2.6	-0.2	-12.4	-3.1
Cc1noc(C)c1S(=O)(=O)Nc1ccc2c(c1)C(=O)N([C@H](C)CO)C[C@@H](C)[C@H](CN(C)S(=O)(=O)c1ccccc1)O2	x	-4.9	1.5	-4.0	7.2	x
CC(=O)N1CCCCN2[C@@H](CO)[C@H](c3ccc(Br)cc3)[C@@H]2C1	x	5.8	3.5	17.0*	0.8	x
C[C@@H]1CN([C@@H](C)CO)C(=O)Cc2cc(NS(=O)(=O)c3ccc(F)cc3)ccc2O[C@H]1CN(C)CC1CCCCC1	x	2.4	1.5	16.4*	4.0	x
N#C[C@H]1[C@@H](c2ccccc2C2=CCCCC2)[C@H](CO)N1C(=O)C1CCOCC1	x	3.0	1.6	5.8	-1.5	x
O=C1NC[C@H](Cc2ccccc2)N(CC2CCN(CCCCc3ccccc3)CC2)C1=O	-0.5	-3.4	-3.2	-1.9	35.2*	-2.8
CCCC(=O)Nc1ccc2c(c1)C(=O)N(C)[C@@H]1CC[C@H](CC(=O)NCC(F)(F)F)O[C@H]1CO2	x	x	x	x	0.1	x
C[C@H]1CN([C@@H](C)CO)C(=O)Cc2cc(NC(=O)CCN3CCOCC3)ccc2O[C@H]1CN(C)CC1CCCCC1	x	-2.4	-0.6	20.3*	-1.0	x
Cc1nnc(SC(C)C#N)n1-c1ccccc1 (centres undefined)	0.5	1.3	x	x	9.8	75.7*
CN(C)CCCN1c2ccc3ccccc3c2Sc2cccc(Cl)c21	0.3	-1.5	0.1	1.1	-3.2	-2.2
COCC#Cc1cnc2c(c1)C(=O)N([C@H](C)CO)C[C@H](C)[C@@H](CN(C)C(=O)Nc1ccccc1F)O2	x	-5.4	1.0	-9.7	-8.1	x
SMILES	CAL PDZ FP-1	S100A4 MyoIIA	ERAP1 inh	SIRT5 block	DENV2 CPE	CAL PDZ FP-2
OCCN1CCN(c2cc(-c3ccc4ccccc4c3)nc3ccnn23)CC1	x	15.4	-1.9	-2.6	-12.3	x
O=C1N[C@@H](Cc2ccccc2)COCn2nncc2CC[C@@H]1Cc1ccccc1	x	-17.5	0.9	-2.8	2.5	x
CCOC1=C2CN(S(=O)(=O)c3ccc(C)cc3)[C@@H](c3ccc(CC)cc3)C[C@H]2[C@H]2C(=O)N(c3ccccc3)C(=O)[C@H]2C1	x	-2.3	x	2.5	0.9	x
COC(=O)c1ccc(CN2CC(=O)N3[C@H](CO)[C@@H](c4ccc(Br)cc4)[C@@H]3C2)cc1	x	x	x	-7.0	-7.6	x
O=C1NC(=O)/C(=C/c2cccc3ccccc23)S1	-0.1	23.1	-1.5	6.6	-2.5	-5.0
COc1ccccc1C(=O)N1C[C@H]2[C@@H](c3ccccc31)[C@@H](CO)N2Cc1ccc(F)cc1	x	-2.7	0.1	16.3*	-0.2	x
COc1ccc2c3c(n(C)c2c1)[C@H](CO)N(C(=O)c1ccccn1)CC31CCN(C(=O)c2ccccn2)CC1	x	-3.0	-6.1	-1.0	3.8	x
OCCC1CN(Cc2ccc3cc(Cl)ccc3n2)CCN1Cc1ccsc1 (centres undefined)	-0.5	-4.7	-3.6	-5.1	-0.8	72.4*
CC1(C(=O)NS(=O)(=O)c2cccc(Cl)c2)CCN1C(=O)COc1ccc(Cl)cc1 (centres undefined)	x	-4.0	2.0	-3.7	85.5*	x
Cc1ccc(S(=O)(=O)N2CCOCC2)cc1NC(=O)COC(=O)c1n[nH]c(=O)c2ccccc12	-0.7	3.2	14.6	16.5*	-3.1	1.8
C[C@@H]1CN([C@@H](C)CO)C(=O)Cc2cc(NC(=O)Cc3ccccc3)ccc2O[C@H]1CN(C)S(C)(=O)=O	x	-40.6	0.3	-0.7	0.2	x
C[C@@H]1CCCCO[C@@H](CN(C)Cc2ccccc2)[C@H](C)CN([C@@H](C)CO)C(=O)c2cc(NC(=O)NC3CCCCC3)ccc2O1	x	12.5	-3.3	3.2	23.9*	x
COc1cccc(CN(C)CCCn2cnc3c(SC)ncnc32)c1	x	-1.7	-3.1	15.1*	9.4	x
CN(C)S(=O)(=O)c1cccc(COC(=O)c2ccc(Cl)cc2O)c1	0.4	-3.1	x	-1.5	2.0	3.8
C[C@H](CO)N1C[C@H](C)[C@@H](CN(C)Cc2ccc(C(=O)O)cc2)Oc2ccc(NS(=O)(=O)c3ccccc3)cc2C1=O	x	4.8	-0.1	2.2	-6.7	x
O=C(c1ccccc1)c1nccc2ccccc12	-1.7	1.2	4.7	-3.9	1.1	-2.5

Compound activity from PubChem BioAssay.
